Read-outs that look alike come from different tables or passages of the source.
What was measured:
[1] = In vitro stability of 99mTc-cyclized analogues in PBS; assay type: physicochemical; conditions: pH 7.4, 37 °C
How it was run: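 Test peptides were labelled with 99mTc by exchange from 99mTc-glucoheptonate (pH 7.9–8.1, 60 °C, 30 min), purified by radio-RP-HPLC, mixed with gentisic acid and evaporated. They were diluted in PBS or 1 mM cysteine, adjusted to pH 7.4 and incubated at 37 °C. Aliquots at 1, 2, 4 and 24 h were analysed by RP-HPLC for % intact. Replicate measurements used radio-TLC on C18 (10% ammonium acetate; 1:1 TFA-water/acetonitrile).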

[2] = assay type: in vitro ADME; conditions: mouse, serum, pH 7.4
[3] = Stability of 99mTc-cyclized analogues to cysteine challenge; assay type: physicochemical; conditions: pH 7.4, 37 °C
[4] = parameters: species or system CF-1 mice; conditions: mouse

percent intact 99mTc-analogue post purification ([1]; 1 h): 90.2 ± 2.4% | percent intact 99mTc-analogue post purification ([1]; 2 h): 83.4 ± 5.2% | percent intact 99mTc-analogue post purification ([1]; 4 h): 76.3 ± 3.4% | percent intact 99mTc-analogue post purification ([1]; 24 h): 52.0 ± 5.6% | percent intact 99mTc-analogue post purification ([2]; 1 h): 91.4 ± 1.8% | percent intact 99mTc-analogue post purification ([2]; 2 h): 81.7 ± 4.1% | percent intact 99mTc-analogue post purification ([2]; 4 h): 81.4 ± 4.7% | percent intact 99mTc-analogue post purification ([2]; 24 h): 51.2 ± 4.4% | percent intact 99mTc-analogue post purification ([3]; 1 mM Cys, 1 h): 97.1 ± 3.3% | percent intact 99mTc-analogue post purification ([3]; 1 mM Cys, 2 h): 95.1 ± 2.7% | percent intact 99mTc-analogue post purification ([3]; 1 mM Cys, 4 h): 87.2 ± 1.0% | percent intact 99mTc-analogue post purification ([3]; 1 mM Cys, 24 h): 81.7 ± 1.8% | percent intact 99mTc-analogue post purification ([3]; 10 mM Cys, 1 h): 60.1 ± 5.1% | percent intact 99mTc-analogue post purification ([3]; 10 mM Cys, 2 h): 55.8 ± 6.9% | percent intact 99mTc-analogue post purification ([3]; 10 mM Cys, 4 h): 38.9 ± 3.7% | percent intact 99mTc-analogue post purification ([3]; 10 mM Cys, 24 h): 22.9 ± 4.5% | In vivo biodistribution, Adrenals ([4]; 150 ug, 1 h): 2.18 ± 0.69 %ID/g | In vivo biodistribution, Blood ([4]; 150 ug, 1 h): 4.31 ± 0.44 %ID/g | In vivo biodistribution, Kidney ([4]; 150 ug, 1 h): 8.00 ± 1.74 %ID/g | In vivo biodistribution, Lg. Int ([4]; 150 ug, 1 h): 1.70 ± 0.18 %ID/g | In vivo biodistribution, Liver ([4]; 150 ug, 1 h): 6.47 ± 1.64 %ID/g | In vivo biodistribution, Muscle ([4]; 150 ug, 1 h): 0.68 ± 0.06 %ID/g | In vivo biodistribution, Pancreas ([4]; 150 ug, 1 h): 2.08 ± 0.31 %ID/g | In vivo biodistribution, Sm. lnt ([4]; 150 ug, 1 h): 10.91 ± 2.12 %ID/g | In vivo biodistribution, Spleen ([4]; 150 ug, 1 h): 1.74 ± 0.24 %ID/g | In vivo biodistribution, Stomach ([4]; 150 ug, 1 h): 14.18 ± 4.97 %ID/g | In vivo biodistribution, Adrenals ([4]; 1 h): 1.53 ± 0.30 %ID/g | In vivo biodistribution, Blood ([4]; 1 h): 3.81 ± 0.10 %ID/g | In vivo biodistribution, Kidney ([4]; 1 h): 12.05 ± 2.14 %ID/g | In vivo biodistribution, Lg. Int ([4]; 1 h): 2.55 ± 0.21 %ID/g | In vivo biodistribution, Liver ([4]; 1 h): 4.17 ± 0.34 %ID/g | In vivo biodistribution, Muscle ([4]; 1 h): 0.53 ± 0.06 %ID/g | In vivo biodistribution, Pancreas ([4]; 1 h): 1.49 ± 0.06 %ID/g | In vivo biodistribution, Sm. lnt ([4]; 1 h): 15.48 ± 3.35 %ID/g | In vivo biodistribution, Spleen ([4]; 1 h): 1.30 ± 0.17 %ID/g | In vivo biodistribution, Stomach ([4]; 1 h): 11.69 ± 10.10 %ID/g | In vivo biodistribution, Adrenals ([4]; 4 h): 0.86 ± 0.43 %ID/g | In vivo biodistribution, Blood ([4]; 4 h): 1.50 ± 0.29 %ID/g | In vivo biodistribution, Kidney ([4]; 4 h): 6.54 ± 0.23 %ID/g | In vivo biodistribution, Lg. Int ([4]; 4 h): 22.09 ± 4.99 %ID/g | In vivo biodistribution, Liver ([4]; 4 h): 1.58 ± 0.06 %ID/g | In vivo biodistribution, Muscle ([4]; 4 h): 0.25 ± 0.06 %ID/g | In vivo biodistribution, Pancreas ([4]; 4 h): 0.55 ± 0.04 %ID/g | In vivo biodistribution, Sm. lnt ([4]; 4 h): 2.02 ± 0.67 %ID/g | In vivo biodistribution, Spleen ([4]; 4 h): 0.55 ± 0.13 %ID/g | In vivo biodistribution, Stomach ([4]; 4 h): 7.54 ± 4.16 %ID/g | In vivo biodistribution, Adrenals ([4]; 24 h): 0.12 ± 0.03 %ID/g | In vivo biodistribution, Blood ([4]; 24 h): 0.15 ± 0.02 %ID/g | In vivo biodistribution, Kidney ([4]; 24 h): 2.04 ± 0.37 %ID/g | In vivo biodistribution, Lg. Int ([4]; 24 h): 3.08 ± 1.60 %ID/g | In vivo biodistribution, Liver ([4]; 24 h): 0.39 ± 0.03 %ID/g | In vivo biodistribution, Muscle ([4]; 24 h): 0.05 ± 0.02 %ID/g | In vivo biodistribution, Pancreas ([4]; 24 h): 0.07 ± 0.01 %ID/g | In vivo biodistribution, Sm. lnt ([4]; 24 h): 0.68 ± 0.20 %ID/g | In vivo biodistribution, Spleen ([4]; 24 h): 0.08 ± 0.01 %ID/g | In vivo biodistribution, Stomach ([4]; 24 h): 1.26 ± 0.49 %ID/g | uptake in the various tissues and organs relative to TATE and 99mTc-2 ([4]; in vivo): two to four times higher
Substance: ^99mTc-Ac-Tyr^3-octreotate [99mTc-1]

From article PMC3086726 (Nuclear medicine and biology, 2010)
